According to ChEMBL document CHEMBL3044702, “Synthesis and insecticidal activities of novel N-sulfenyl-N'-tert-butyl-N,N'-diacylhydrazines. 3. N-(alkyldithio), n-(aminothio), and N,N-dithio derivatives” (2008):
In brackets after ≈: the same amount, converted by molar mass.

Key:
Format in all cases: functional
Mythimna separata [1] = test: Larvicidal activity against fourth-instar larval stage of Mythimna separata (Oriental armyworm) in compound-pretreated corn leaves assessed as mortality at 100 mg/kg at 25 +/-1 degC measured after 4 days
Method in brief: (§1)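 Insects were reared in the laboratory and tested at 25 ± 1 °C, with repeats as statistics required. Larvae were scored dead or alive. Mortality was corrected by Abbott's formula and expressed on a 0–100 scale, where 0 is no activity and 100 is total kill.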

Mythimna separata [2] = test: Larvicidal activity against fourth-instar larval stage of Mythimna separata (Oriental armyworm) in compound-pretreated corn leaves assessed as mortality at 50 mg/kg at 25 +/-1 degC measured after 4 days; method in brief: as §1
Mythimna separata [3] = test: Larvicidal activity against fourth-instar larval stage of Mythimna separata (Oriental armyworm) in compound-pretreated corn leaves assessed as mortality at 200 mg/kg at 25 +/-1 degC measured after 4 days; method in brief: as §1
Mythimna separata [4] = test: Larvicidal activity against fourth-instar larval stage of Mythimna separata (Oriental armyworm) in compound-pretreated corn leaves assessed as mortality at 10 mg/kg at 25 +/-1 degC measured after 4 days; method in brief: as §1
Mythimna separata [5] = test: Larvicidal activity against fourth-instar larval stage of Mythimna separata (Oriental armyworm) in compound-pretreated corn leaves assessed as mortality at 40 mg/kg at 25 +/-1 degC measured after 4 days; method in brief: as §1
Mythimna separata [6] = test: Larvicidal activity against fourth-instar larval stage of Mythimna separata (Oriental armyworm) in compound-pretreated corn leaves assessed as mortality at 20 mg/kg at 25 +/-1 degC measured after 4 days; method in brief: as §1
Mythimna separata [7] = test: Larvicidal activity against fourth-instar larval stage of Mythimna separata (Oriental armyworm) in compound-pretreated corn leaves assessed as mortality at 25 mg/kg at 25 +/-1 degC measured after 4 days; method in brief: as §1
Mythimna separata [8] = test: Larvicidal activity against fourth-instar larval stage of Mythimna separata (Oriental armyworm) in compound-pretreated corn leaves assessed as mortality at 2.5 mg/kg at 25 +/-1 degC measured after 4 days; method in brief: as §1
Mythimna separata [9] = test: Larvicidal activity against fourth-instar larval stage of Mythimna separata (Oriental armyworm) in compound-pretreated corn leaves assessed as mortality at 5 mg/kg at 25 +/-1 degC measured after 4 days; method in brief: as §1
Mythimna separata [10] = test: Larvicidal activity against fourth-instar larval stage of Mythimna separata (Oriental armyworm) in compound-pretreated corn leaves assessed as mortality at 30 mg/kg at 25 +/-1 degC measured after 4 days; method in brief: as §1
Plutella xylostella [11] = test: Larvicidal activity against second-instar larval stage of Plutella xylostella (diamondback moth) in cabbage leaves assessed as mortality at 25 +/-1 degC treated for 15 secs before larval infestation measured after 6 days by leaf-dip method; settings: 144 h
Method in brief: (§2)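 Leaf-dip assay on laboratory-reared diamondback moth larvae at 25 ± 1 °C. Fresh cabbage leaf disks 1.8 cm across were dipped in test solution for 15 s. Larvae were scored dead or alive, and mortality was corrected by Abbott's formula. Mortality-regression data were put through Finney probit analysis to give LC50 for the test compounds and the parent reference.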

Plutella xylostella [12] = test: Toxic ratio of RH-5992 LC50 to compound LC50 for second-instar larval stage of Plutella xylostella (diamondback moth) measured after 6 days by leaf-dip method; method in brief: as §2

Row | Compound | mortality at 100 mg/kg (Mythimna separata [1]) [%] | mortality at 50 mg/kg (Mythimna separata [2]) [%] | mortality at 200 mg/kg (Mythimna separata [3]) [%] | mortality at 10 mg/kg (Mythimna separata [4]) [%] | mortality at 40 mg/kg (Mythimna separata [5]) [%] | mortality at 20 mg/kg (Mythimna separata [6]) [%] | mortality at 25 mg/kg (Mythimna separata [7]) [%] | mortality at 2.5 mg/kg (Mythimna separata [8]) [%] | mortality at 5 mg/kg (Mythimna separata [9]) [%] | mortality at 30 mg/kg (Mythimna separata [10]) [%] | LC50 (Plutella xylostella [11]) [µg/mL] | RatioLC50 (Plutella xylostella [12])
1 | Cc1cccc(C(=O)N(NC(=O)c2ccccc2)C(C)(C)C)c1 | 50 | 30 | 100 | 0 |  |  |  |  |  |  |  | 
2 | Cc1cc(C)cc(C(=O)N(NC(=O)c2ccc(Cl)cc2)C(C)(C)C)c1 | 100 | 100 | 100 | 30 | 100 | 50 |  |  |  |  |  | 
3 | CC(C)(C)N(NC(=O)c1ccccc1)C(=O)c1ccccc1 [RH-5849] |  | 95 |  | 0 |  |  | 70 |  |  |  |  | 
4 | CCOC(=O)CCN(Cc1ccccc1)SN(Cc1ccc(CC)cc1)N(C(=O)c1cc(C)cc(C)c1)C(C)(C)C |  |  |  |  |  |  |  | 100 |  |  |  | 
5 | CC(C)(C)N(C(=O)c1ccccc1)N(SSN(C(=O)c1ccccc1)N(C(=O)c1ccccc1)C(C)(C)C)C(=O)c1ccccc1 | 85 | 60 | 95 | 5 |  |  |  |  |  |  |  | 
6 | CCc1ccc(CN(SNc2ccc(C)cc2)N(C(=O)c2cc(C)cc(C)c2)C(C)(C)C)cc1 |  |  |  |  |  |  |  | 100 |  |  |  | 
7 | Cc1cc(C)cc(C(=O)N(NC(=O)c2ccc3c(c2C)OC(C)C3)C(C)(C)C)c1 (stereo not drawn) [FUXIAN] |  |  |  |  |  |  |  | 90 | 100 |  |  | 
8 | CCCCSSN(C(=O)c1ccccc1)N(C(=O)c1ccccc1)C(C)(C)C |  | 100 |  | 0 |  |  | 90 |  |  |  |  | 
9 | Cc1cccc(C(=O)N(N(SSN(C(=O)c2ccccc2)N(C(=O)c2cccc(C)c2)C(C)(C)C)C(=O)c2ccccc2)C(C)(C)C)c1 | 50 | 10 | 100 | 0 |  |  |  |  |  |  |  | 
10 | Cc1cc(C)cc(C(=O)N(NC(=O)c2ccccc2)C(C)(C)C)c1 | 100 | 80 | 100 | 10 |  |  |  |  |  |  |  | 
11 | CC(C)(C)N(NC(=O)c1ccc(Cl)cc1)C(=O)c1ccccc1 [HALOFENOZIDE] | 100 | 100 | 100 | 0 | 100 | 85 |  | 10 | 70 | 95 |  | 
12 | CC(C)(C)N(C(=O)c1ccccc1)N(SSN(C(=O)c1ccc(Cl)cc1)N(C(=O)c1ccccc1)C(C)(C)C)C(=O)c1ccc(Cl)cc1 | 100 | 100 |  | 10 | 100 | 75 |  |  |  | 85 |  | 
13 | Cc1cccc(C(=O)N(N(SSN(C(=O)c2ccc(Cl)cc2)N(C(=O)c2cccc(C)c2)C(C)(C)C)C(=O)c2ccc(Cl)cc2)C(C)(C)C)c1 | 100 | 100 | 100 | 0 |  |  |  |  |  |  |  | 
14 | CCCCSSN(C(=O)c1cccc(OC)c1C)N(C(=O)c1cc(C)cc(C)c1)C(C)(C)C |  |  |  | 100 |  |  | 100 | 100 | 100 |  |  | 
15 | CCCCSSN(C(=O)c1ccc(Cl)cc1)N(C(=O)c1ccccc1)C(C)(C)C |  |  |  | 90 |  |  | 100 | 0 | 30 |  |  | 
16 | CCc1ccc(C(=O)N(SSN(C(=O)c2ccc(CC)cc2)N(C(=O)c2cc(C)cc(C)c2)C(C)(C)C)N(C(=O)c2cc(C)cc(C)c2)C(C)(C)C)cc1 | 100 | 100 | 100 | 10 | 100 | 95 |  |  |  | 100 |  | 
17 | CCCSSN(C(=O)c1ccc2c(c1C)OC(C)C2)N(C(=O)c1cc(C)cc(C)c1)C(C)(C)C (stereo not drawn) |  |  |  | 100 |  |  | 100 | 100 | 100 |  |  | 
18 | CCc1ccc(C(=O)NN(C(=O)c2cc(C)cc(C)c2)C(C)(C)C)cc1 [TEBUFENOZIDE] | 100 | 100 | 100 | 75 | 100 | 100 |  | 55 | 95 | 100 | 56.9 (≈ 161 µM) | 1
19 | CCCCSSN(C(=O)c1ccc(CC)cc1)N(C(=O)c1cc(C)cc(C)c1)C(C)(C)C |  |  |  | 100 |  |  |  | 90 | 100 |  |  | 
20 | CCCSSN(C(=O)c1ccccc1)N(C(=O)c1ccccc1)C(C)(C)C |  | 100 |  | 0 |  |  | 90 |  |  |  |  | 
21 | CCc1ccc(CN(SNc2ccc(Cl)cc2)N(C(=O)c2cc(C)cc(C)c2)C(C)(C)C)cc1 |  |  |  | 90 |  |  | 100 | 0 | 80 |  |  | 
22 | CCCSSN(C(=O)c1cccc(OC)c1C)N(C(=O)c1cc(C)cc(C)c1)C(C)(C)C |  |  |  | 100 |  |  | 100 | 100 | 100 |  |  | 
23 | Cc1cc(C)cc(C(=O)N(N(SSN(C(=O)c2ccccc2)N(C(=O)c2cc(C)cc(C)c2)C(C)(C)C)C(=O)c2ccccc2)C(C)(C)C)c1 | 70 | 10 | 100 | 0 |  |  |  |  |  |  |  | 
24 | Cc1cccc(C(=O)N(NC(=O)c2ccc(Cl)cc2)C(C)(C)C)c1 | 100 | 90 | 100 | 0 |  |  |  |  |  |  |  | 
25 | CCCSSN(C(=O)c1ccc(CC)cc1)N(C(=O)c1cc(C)cc(C)c1)C(C)(C)C |  |  |  | 100 |  |  |  | 100 | 100 |  |  | 
26 | Cc1cc(C)cc(C(=O)N(N(SSN(C(=O)c2ccc(Cl)cc2)N(C(=O)c2cc(C)cc(C)c2)C(C)(C)C)C(=O)c2ccc(Cl)cc2)C(C)(C)C)c1 | 90 | 60 | 100 | 0 |  |  |  |  |  |  |  | 
27 | CCCCSSN(C(=O)c1ccc2c(c1C)OC(C)C2)N(C(=O)c1cc(C)cc(C)c1)C(C)(C)C (stereo not drawn) |  |  |  | 100 |  |  | 100 | 80 | 100 |  |  | 
28 | CCCSSN(C(=O)c1ccc(Cl)cc1)N(C(=O)c1ccccc1)C(C)(C)C |  |  |  | 80 |  |  | 100 | 0 | 20 |  |  | 
